≈ marks a conversion by molar mass, not a printed value. Calls of active or inactive are those of the source. No cut-off for these calls is given here.
Key:
DU-145 [1] = test: Cytotoxicity against human DU145 cells by SRB method; type: functional
KB [2] = test: Cytotoxicity against human KB cells by SRB method; type: functional
Tubulin (Homo sapiens) [3] = target: T1, Tubulin (Homo sapiens) (UniProt P68371+Q9H4B7+P0DPH7+P68366+Q13509+Q71U36+P04350+Q3ZCM7+P07437+P68363+Q9BQE3+Q6PEY2+Q13885+Q9BVA1+Q9BUF5); test: Competitive inhibition of [3H]colchicine binding to tubulin (unknown origin) at 5 uM after 10 mins by radioligand displacement assay; type: protein-complex assay
How it was run: (§1)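 [3H]colchicine binding: 1.0 µM tubulin, 5.0 µM [3H]colchicine and inhibitor at 5.0 or 1.0 µM, 10 min at 37 °C, when control binding reaches about 40–60% of maximum. […] Percent inhibition reported.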

[4] = […] partition coefficient, log P of the compound at pH 7.4 after 24 hrs by HPLC analysis; type: physicochemical
How it was run: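 Compound dissolved at 1.0 mg/mL in […]. Log P taken from the ratio of HPLC peak areas in the […] and water phases.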

[5] = Aqueous solubility of the compound at pH 7.4 after 4 hrs by HPLC-UV method; type: physicochemical; settings: buffer, pH 7.4, 4 h
How it was run: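 Solubility at pH 7.4: DMSO stock (1.0 mg/mL) diluted into phosphate buffer, final DMSO 1%; stirred 4 h at rt, centrifuged; saturated supernatant quantified by HPLC–UV against a standard curve (50–0.20 µg/mL in ACN). Triplicate samples.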

[6] = Cytotoxicity against human KBVIN cells by SRB method; type: functional
Tubulin = test: Inhibition of tubulin assembly (unknown origin) preincubated for 15 mins followed by GTP addition measured after 20 mins by turbidimetric analysis; type: protein-complex assay, Homo sapiens
A549 [7] = test: Cytotoxicity against human A549 cells by SRB method; type: functional
KB [8] = test: Cytotoxicity against human KB cells at 60 uM by SRB method; type: functional, cell-based
DU-145 [9] = test: Cytotoxicity against human DU145 cells at 60 uM by SRB method; type: functional, cell-based
A549 [10] = test: Cytotoxicity against human A549 cells at 60 uM by SRB method; type: functional, cell-based
KBVIN = test: Cytotoxicity against human KBVIN cells at 60 uM by SRB method; type: functional, cell-based
Tubulin (Homo sapiens) [11] = target: T1, Tubulin (Homo sapiens); test: Competitive inhibition of [3H]colchicine binding to tubulin (unknown origin) at 1 uM after 10 mins by radioligand displacement assay; type: protein-complex assay; how it was run: as §1
Liver microsomes = test: Half life in human liver microsomes at 1 uM by LC-MS analysis; type: ADME, Microsome

inhibition (Tubulin (Homo sapiens) [3]) [%] | logD at 24 h [4] | solubility [5] [µg/mL] | IC50 (Tubulin) [nM] | inhibition (Tubulin (Homo sapiens) [11]) [%] | t1/2 (Liver microsomes) [min] | Structure (SMILES) | GI50 (DU-145 [1]) [nM] | GI50 (KB [2]) [nM] | GI50 [6] [nM] | GI50 (A549 [7]) [nM] | growth inhibition (GI) (KB [8]) | growth inhibition (GI) (DU-145 [9]) | growth inhibition (GI) (A549 [10]) | growth inhibition (GI) (KBVIN)
75 | 4.75 | 0.26 (≈ 0.648 µM) | 1000 |  |  | COc1ccc2c(c1)CCCN2c1cc(Br)cc(C(=O)NC2CC2)c1 | 150 | 160 | 190 | 170 |  |  |  | 
69 | 4.33 | 0.16 (≈ 0.426 µM) | 1600 |  |  | COc1ccc(N(C)c2cc(Br)cc(C(=O)NC3CC3)c2)cc1 |  | 170 |  |  |  |  |  | 
 |  |  |  |  |  | COc1ccc(N(C)c2cc(Br)cc(C(=O)O)c2)cc1 |  |  |  |  | inactive | inactive | inactive | inactive
 |  |  |  |  |  | COC(=O)c1cc(Cl)cc(N2CCCc3cc(OC)ccc32)c1 | 1510 | 2330 | 1780 | 2230 |  |  |  | 
 |  |  |  |  |  | COC(=O)c1cc(Br)cc(N(C)c2ccc(OC)cc2)c1 | 970 | 1360 | 1200 | 1240 |  |  |  | 
 |  |  |  |  |  | COC(=O)c1cc(Cl)cc(N(C)c2ccc(OC)cc2)c1 | 1460 | 1610 | 1570 | 1600 |  |  |  | 
 |  |  |  |  |  | CNC(=O)c1cc(Cl)cc(N(C)c2ccc(OC)cc2)c1 | 230 | 300 | 230 | 270 |  |  |  | 
 |  |  |  |  |  | COC(=O)c1ccc(Cl)cc1N(C)c1ccc(OC)cc1 | 1680 | 1980 | 1890 | 3360 |  |  |  | 
 |  |  |  |  |  | CNC(=O)c1cc(Cl)cc(N2CCCc3cc(OC)ccc32)c1 | 1020 | 1040 | 430 | 740 |  |  |  | 
 |  |  |  |  |  | CNC(=O)c1ccc(Cl)cc1N(C)c1ccc(OC)cc1 | 98900 | 188000 | 61000 | 43200 |  |  |  | 
87 | 3.98 | 3.21 (≈ 10.5 µM) | 1000 | 61 | 7.89 | COc1ccc2c(c1)CCCN2c1cc(C)nc2ccccc12 | 38 | 91 | 55 | 45 |  |  |  | 
 |  |  |  |  |  | COc1ccc2c(c1)CCCN2c1cccc2ccccc12 | 14800 | 15600 | 17600 | 17800 |  |  |  | 
 |  |  |  |  |  | COCc1ccc(Cl)cc1N(C)c1ccc(OC)cc1 | 3130 | 5240 | 2850 | 4530 |  |  |  | 
 |  |  |  |  |  | COc1ccc(N(C)c2cc(Br)cc(C(=O)NC3CCCC3)c2)cc1 | 110 | 120 |  |  |  |  |  | 
 |  |  |  |  |  | CC(=O)O[C@H]1C(=O)[C@@]2(C)[C@H]([C@H](OC(=O)c3ccccc3)[C@]3(O)C[C@H](OC(=O)[C@H](O)[C@@H](NC(=O)c4ccccc4)c4ccccc4)C(C)=C1C3(C)C)[C@]1(OC(C)=O)CO[C@@H]1C[C@@H]2O [PACLITAXEL] | 6 | 6.4 | 1210 | 7.6 |  |  |  | 
 |  |  |  |  |  | CNC(=O)c1cc(N(C)c2ccc(OC)cc2)cc(C(F)(F)F)c1 | 11900 | 12300 | 12600 | 14700 |  |  |  | 
98 | 3.65 | 7.67 (≈ 25.1 µM) | 1000 | 89 | 25.19 | COc1ccc2c(c1)CCCN2c1nc(C)nc2ccccc12 | 15 | 11 | 18 | 18 |  |  |  | 
 |  |  |  |  |  | CNC(=O)c1cc(Br)cc(N2CCCc3cc(OC)ccc32)c1 | 560 | 630 | 930 | 370 |  |  |  | 
71 | 4.02 | 0.81 (≈ 2.32 µM) | 2200 |  |  | CNC(=O)c1cc(Br)cc(N(C)c2ccc(OC)cc2)c1 | 160 | 210 | 140 | 250 |  |  |  | 
 |  |  |  |  |  | COC(=O)c1cc(Br)cc(N2CCCc3cc(OC)ccc32)c1 | 1280 | 1370 | 1270 | 1120 |  |  |  | 
95 | 1.07 | 7.21 (≈ 22.5 µM) | 920 | 76 | 25.97 | CNc1nc(N2CCCc3cc(OC)ccc32)c2ccccc2n1 | 23 | 25 | 29 | 27 |  |  |  | 
 |  |  |  |  |  | COc1ccc(N(C)c2cc(Br)cc(C(=O)N(C)C)c2)cc1 | 3340 | 6520 | 2380 | 2830 |  |  |  | 
 |  |  |  |  |  | COC(=O)c1ccc(Cl)nc1N(C)c1ccc(OC)cc1 | 210 | 260 | 200 | 230 |  |  |  | 
 |  |  |  |  |  | COC(=O)c1cc(N(C)c2ccc(OC)cc2)cc(C(F)(F)F)c1 | 11500 | 13500 | 13100 | 15100 |  |  |  | 
 |  |  |  |  |  | COc1ccc(N(C)c2cc(Cl)ccc2CO)cc1 | 16000 | 19500 | 18100 | 21700 |  |  |  | 

Structure (SMILES) | inhibition (Tubulin (Homo sapiens) [3]) [%] | logD at 24 h [4] | solubility [5] [µg/mL] | IC50 (Tubulin) [nM] | inhibition (Tubulin (Homo sapiens) [11]) [%] | t1/2 (Liver microsomes) [min] | GI50 (DU-145 [1]) [nM] | GI50 (KB [2]) [nM] | GI50 [6] [nM] | GI50 (A549 [7]) [nM] | growth inhibition (GI) (KB [8]) | growth inhibition (GI) (DU-145 [9]) | growth inhibition (GI) (A549 [10]) | growth inhibition (GI) (KBVIN)
COc1ccc2c(c1)CCCN2c1nc(Cl)nc2ccccc12 | 99 | 4.13 |  | 930 | 95 |  | 1.5 |  |  |  |  |  |  | 

From ChEMBL document CHEMBL2417522, “N-aryl-6-methoxy-1,2,3,4-tetrahydroquinolines: a novel class of antitumor agents targeting the colchicine site on tubulin” (Eur J Med Chem, 2013)
